Screens as filed in PubChem.
In the library only some 2.6% were active in any assay of this set; here they are far more common.
Wnt act – Wnt/beta-catenin pathway activators, primary screen, cell-based, plate reader, single point; AID 743398, 2014; activation, % at 9.35 µM; Wnt/beta-catenin reporter cell assay, activator; actives 1.2% (n = 300,000); in the data active means activation above about 30%, passing the limit was not always enough; inconclusive means no clear call, values can overlap the other calls;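 further: 0% = neutral control wells and 100% = positive control wells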
XiGFP reactiv – activators of inactive X chromosome reactivation, primary screen, imaging, XiGFP fibroblasts, GFP high-content imaging, set 2 | XiGFP mouse fibroblasts, % GFP-positive cells imaging, 3 d; cells co-treated with 5-aza-dC sensitizer; scaled so ellipticine positive control = 100% | activation, % at 7.58 µM | actives 0.055% (n = 360,000);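 active means mean normalized replicate activation at least 10% and every replicate at or above 10%; inconclusive means only one of the two criteria met; inactive means mean below 10% and not all replicates reach 10%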;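 further: 0% = median of on-plate neutral control wells and 100% = ellipticine 6 µM median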
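System: SV40-immortalized XiGFP fibroblast cells, line 68-5-11 / Incubation: 3-day compound exposure, then 15 min fixation at room temperature / Compound: single concentration per compound, delivered by pin transfer / Buffer or medium: DMEM plus 5-aza-dC sensitizer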
Vif inh – HIV Vif self-association inhibitors, primary screen, imaging, HEK293T, single point; actives 0.35% (n = 340,000); AID 602346, 2012; inhibition, % at 7.49 µM; HEK293T cells, Vif self-association by quenched fluorescence, 24 h; in the data active means inhibition above about 50%, passing the limit was not always enough; inconclusive means no clear call, values can overlap the other calls; inactive means below about 31%
esBAF inh – Bmi1 luciferase reporter increase in mESCs, primary screen, esBAF inhibitor project, mouse ES cells, Bmi1 luciferase knock-in, single point | 24 h; 100% = twice the neutral-well signal | reporter increase, % at 12.5 µM | actives 2% (n = 350,000) | AID 602393, 2012; in the data active means activation above about 40%; inconclusive means no clear call, values can overlap the other calls;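 further: 0% = median of the plate's neutral control wells and 100% = double that signal; a rise in the Bmi1 reporter signal indicates esBAF inhibition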
MITF TRPM1 HTS – activators of MITF-driven TRPM1 promoter reporter, primary screen, cell-based, SK-MEL-5, luciferase, single point; SK-MEL-5 TRPM1-promoter luciferase, 24 h; % of positive control, neutral wells = 0; activation, % at 12.5 µM; actives 0.75% (n = 300,000); AID 588334, 2011;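 active means mean activation of at least 80% with every replicate also reaching 80%; inconclusive means mean reaches 80% but some replicate falls short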;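 further: 0% = neutral control wells and 100% = parthenolide positive control wells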
The depositor's hits bear a star; ? = inconclusive; . = not tested or not shown; ! = repeats disagree.

SMILES	Wnt act	XiGFP reactiv	Vif inh	esBAF inh	MITF TRPM1 HTS
C[C@@H]1CN([C@H](C)CO)C(=O)c2cc(NC(=O)Cc3ccccc3)ccc2O[C@H]1CN(C)C(=O)Nc1ccccc1	.	0	.	-5	.
Cc1ccc(NC(=S)NC(=O)c2ccc(Br)o2)c(C)c1	9	0	4	.	88*
Cc1cc(C)cc(NC(=O)c2nnn(Cc3cc(C)ccc3C)c2N)c1	.	.	-10	1	13
CCCCc1ccc(-c2csc(/C(C#N)=C\c3ccco3)n2)cc1	1	0	51*	.	-4
CCCC(=O)Nc1ccc2c(c1)C(=O)N(C)[C@@H]1CC[C@H](CC(=O)Nc3ccccc3)O[C@@H]1CO2	.	0	.	1	.
C[C@@H]1CCCCO[C@@H](CN(C)Cc2ccc3c(c2)OCO3)[C@H](C)CN([C@@H](C)CO)C(=O)c2cc(NC(=O)Cc3ccccc3)ccc2O1	.	0	.	-14	.
N#Cc1ccc(-c2csc(-c3ccno3)n2)cc1	-1	0	-3	.	.
C/C(=N/Nc1ccc(C(=O)O)cc1)c1ccc2c(c1)Nc1ccccc1S2	-4	0	-15	.	38
COc1ccc(-c2cc(C(=O)N3CCCCC3)no2)cc1OC	-4	.	0	59*	61
Cc1cc(Cl)cc2sc(NC(=O)c3ccco3)nc12	.	.	-3	17	88*
CCn1cnc2cc(NCc3ccc(Br)cc3)ccc21	36*	0	.	.	.
N/C(=N\OC(=O)/C=C/c1ccccc1)c1ccncc1	11	0	-8	45*	50
O=c1c2ccccc2nc(N/N=C/c2ccc(O)cc2)n1O	.	.	16	47*	38
CCCC(=O)c1ccc(N2CCCCC2)c(F)c1	?	0	0	.	78
COc1ccc(Nc2nc(-c3c[nH]c4ccccc34)cs2)cc1	40*	0	-3	.	26
Clc1cccc(CSc2ncn(-c3ccccc3)n2)c1	2	.	0	42*	55
C[C@@H]1CN([C@H](C)CO)C(=O)c2cc(NC(=O)Cc3ccccc3)ccc2O[C@H]1CN(C)Cc1ccc(C(=O)O)cc1	.	0	.	-3	.
N#C/C(=C/c1ccco1)c1nc2ccccc2s1	51*	0	-8	.	5
CC(C)c1ccc(-c2csc(NC(=O)c3cccs3)c2C(=O)O)cc1	12	0	2	52*	6
COc1ccc(Cc2c(-c3cccc(Cl)c3)nc3ccc(C)cn23)c(C)c1	18	1	.	56*	.
COc1ccc(Cc2c(-c3ccc(F)cc3)nc3ccc(Cl)cn23)c(C)c1	-1	0	.	44*	.
CCOc1cc(/C=N/NC(=O)C(=O)N/N=C/c2ccc(O)c(OCC)c2)ccc1O	0	0	-5	9	.
O=C(C[C@H]1CC[C@H]2[C@@H](COC[C@@H](O)CN2Cc2cccc(-c3ccncc3)c2)O1)N1CCN(c2ccccc2)CC1	.	0	.	15	.
Clc1cc(Cl)c(OCc2nc(-c3ccccn3)no2)cc1Cl	51*	.	2	7	.
O=C(Nc1nc2ccc([N+](=O)[O-])cc2s1)c1c(F)cccc1F	0	0	-6	26	25
SMILES	Wnt act	XiGFP reactiv	Vif inh	esBAF inh	MITF TRPM1 HTS
Oc1ccccc1N=Nc1ccccc1O	-1	1	1	.	-13
COc1ccccc1-c1cn(CC[C@H]2CC[C@H](NS(=O)(=O)c3ccccc3C)[C@H](CO)O2)nn1	.	0	.	2	.
COc1cccc(S(=O)(=O)Nc2ccc3c(c2)[C@H]2C[C@@H](CC(=O)NCCc4ccccc4)O[C@H](CO)[C@H]2O3)c1	.	0	.	9	.
O=S(=O)(Nc1cc(Sc2cccc3cccnc23)c(O)c2ccccc12)c1ccccc1	0	53*	.	.	.
C[C@@H]1CN([C@@H](C)CO)C(=O)c2cc(NC(=O)CCCN(C)C)ccc2O[C@@H]1CN(C)Cc1ccccc1	.	0	.	-2	.
Cc1occc1C(=O)Nc1ccc2c(c1)OCO2	.	.	0	.	79
COc1ccccc1Nc1nc(N)nc(CSC(=S)N2CCCCC2)n1	35*	0	-1	.	16
O=S(=O)(c1ccc(Cl)cc1)c1snnc1-c1ccccc1	.	.	94*	13	-82
COc1ccc2c3c(n(C)c2c1)[C@@H](CO)N(C(=O)C1CC1)CC31CCN(C)CC1	.	0	.	.	.
N=c1oc2ccccc2cc1C(=O)Nc1ccc(F)cc1	38*	0	8	-16	-12
Cc1occc1C(=O)N/N=C/c1ccc2c(c1)OCO2	38*	0	4	-27	8
Cc1ccc2c(Cl)c(C(=O)Nc3ccc4c(c3)OCO4)sc2c1	.	0	-6	.	99*
CN1c2ccc(-c3cccc(C#N)c3)cc2[C@H]2[C@H](CCN2C(=O)NC2CCCCC2)[C@@H]1CO	.	0	.	1	.
Cc1ccc(S(=O)(=O)Nc2ccc3c(c2)C(=O)N([C@H](C)CO)C[C@H](C)[C@H](CN(C)Cc2ccc(C(F)(F)F)cc2)O3)cc1	.	0	.	-6	.
O=C(Nc1ccc2c(c1)CCC2)c1ccc(Cl)nc1	11	0	-6	82*	20
COc1ccc(NC(=O)Nc2nnc(-c3ccco3)s2)cc1	53*	0	-3	30	78
C[C@H](CO)N1C[C@H](C)[C@H](CN(C)C(=O)Nc2ccccc2)OCCCC[C@H](C)Oc2ccc(NC(=O)Nc3cccc4ccccc34)cc2C1=O	.	0	.	6	.
CCCN1C(=O)c2ccc(C(=O)Nc3ccc4c(c3)OCO4)cc2C1=O	9	0	-3	63*	66
CO[C@@H]1CN(C)C(=O)c2cc(NS(C)(=O)=O)ccc2OC[C@H](C)N(CC2CCOCC2)C[C@@H]1C	.	0	.	0	.
C[C@H]1CN([C@@H](C)CO)C(=O)c2cccc(NC(=O)Nc3ccccc3)c2O[C@H]1CN(C)C(=O)Nc1ccc2c(c1)OCO2	.	-1	.	10	.
O=C(C1CC1)N1CC2(C1)[C@H](c1ccccc1)[C@H](CO)N2C(=O)c1cccnc1	.	0	.	.	.
O=C(Nc1ccccc1Cl)C(=O)c1cn(CC(=O)N2CCOCC2)c2ccccc12	39*	0	-1	52*	83*
COc1ccc2cc(-c3nc4ccccc4n3C)c(=O)oc2c1	13	.	-6	87*	90*
Cc1nc(NC(=O)C2CC2)sc1C(=O)Nc1ccccc1Cl	1	0	15	53*	.
